Experimental data gathered from unrelated publications.
Compare with care: the assays were run in different laboratories.
EGFR L858R/T790M: Epidermal growth factor receptor (EGFR, Homo sapiens, UniProt P00533, L858R/T790M)
EGFR del752-759: Epidermal growth factor receptor (EGFR, Homo sapiens, UniProt P00533, del752-759)
EGFR G719C: Epidermal growth factor receptor (EGFR, Homo sapiens, UniProt P00533, G719C)
EGFR: Epidermal growth factor receptor (EGFR, Homo sapiens, UniProt P00533)
EGFR A750P/del747-749: Epidermal growth factor receptor (EGFR, Homo sapiens, UniProt P00533, A750P/del747-749)
EGFR T790M: Epidermal growth factor receptor (EGFR, Homo sapiens, UniProt P00533, T790M)
EGFR G719S: Epidermal growth factor receptor (EGFR, Homo sapiens, UniProt P00533, G719S)

| SMILES | target | read-out | method | tested at | remaining binding [%] |
| --- | --- | --- | --- | --- | --- |
| NS(=O)(=O)c1cc(NC(=O)Cc2ccccc2)ccc1Oc1cccc(Cl)c1 | EGFR L858R/T790M | cell-free assay | competition with immobilised ligand | 1 µM | 75 |
| O=C(Nc1c[nH]nc1C(=O)NC1CCNCC1)c1cc(F)cc(F)c1 | EGFR del752-759 | binding | competition with immobilised ligand | 1 µM | 100 |
| CC(=O)C1=C(C)N(c2cccc(C(F)(F)F)c2)C(=O)N[C@@H]1c1ccc(C#N)nc1 | EGFR G719C | cell-free assay | competition with immobilised ligand | 1 µM | 100 |
| F[C@@H]1CCN(c2nccc(-c3cnn4ncccc34)n2)C1 | EGFR | binding | – | 1 µM | 91 |
| Cc1cnc(Nc2ccc(C(=O)N3CCC(N4CCCC4)CC3)cc2)nc1-c1cc2ccccc2s1 | EGFR A750P/del747-749 | binding | competition with immobilised ligand | 1 µM | 72 |
| N[C@@H]1CCN(c2nccc(-c3cnn4ncccc34)n2)C1 | EGFR | binding | – | 1 µM | 75 |
| O=C(NCCCN1CCOCC1)c1ccc(Nc2ncc(Cl)c(-c3ccc(Cl)s3)n2)cc1 | EGFR | binding | competition with immobilised ligand | 1 µM | 89 |
| CNC(=O)[C@@H]1CC[C@@H](n2c(-c3ccc4cnccc4c3)nc3ccc(C(=O)NCc4cccc(C(N)=O)c4)cc32)C1 | EGFR | binding | competition with immobilised ligand | 1 µM | 100 |
| CN([C@@H]1CCc2c(CC(=O)O)c3ccccc3n2C1)S(=O)(=O)c1ccc(F)cc1 | EGFR A750P/del747-749 | cell-free assay | competition with immobilised ligand | 1 µM | 100 |
| C[C@@H]1CCN(c2nccc(-c3cnn4ncccc34)n2)C1 | EGFR | binding | – | 1 µM | 100 |
| COc1cnc(Nc2cccc(S(N)(=O)=O)c2)nc1N1CCN(c2ccccc2)CC1 | EGFR T790M | binding | competition with immobilised ligand | 1 µM | 72 |
| O=C(NC[C@@H]1[C@H]2CN(C(=O)OCc3cc(C(F)(F)F)cc(C(F)(F)F)c3)C[C@@H]12)c1ccc2[nH]nnc2c1 | Epidermal growth factor receptor (EGFR, Homo sapiens, UniProt P00533, L858R) | cell-free assay | competition with immobilised ligand | 1 µM | 100 |
| COc1ncc2cc3ccccc3nc2c1C#N | EGFR del752-759 | cell-free assay | competition with immobilised ligand | 5 µM | 96 |
| Cc1c(C(=O)O)cc(-c2ccc(C3CCNCC3)cc2)c2ccc(-c3ccc(C(F)(F)F)cc3)cc12 | Epidermal growth factor receptor (EGFR, Homo sapiens, UniProt P00533, del747-750/T751S) | cell-free assay | competition with immobilised ligand | 1 µM | 100 |
| CN1CCN(c2ccc(Nc3nccc(-c4ccccc4)n3)cc2C(F)(F)F)CC1 | EGFR G719C | binding | – | 10 µM | 64 |
| CN(C)c1nccc(-c2cnc3ncccn23)n1 | EGFR T790M | binding | – | 1 µM | 58 |
| CC(C)(C)c1ccc(-c2nc(CBr)nn2-c2cccc(O)c2)cc1 | EGFR | cell-free assay | competition with immobilised ligand | 10 µM | 85 |
| O=C(NCC1CCOCC1)c1n[nH]cc1NC(=O)c1c(F)cccc1F | EGFR del752-759 | binding | competition with immobilised ligand | 1 µM | 100 |
| Cc1cnn2ncc(-c3ccnc(N(C)C)n3)c2c1 | EGFR G719S | binding | – | 1 µM | 100 |
| O=C(Nc1cccnn1)N1CCC(=Cc2cccc(Oc3ccc(C(F)(F)F)cn3)c2)CC1 | EGFR L858R/T790M | cell-free assay | competition with immobilised ligand | 1 µM | 99 |
| O=C(c1ccc(Nc2nccc(-c3cc4ccccc4s3)n2)cc1)N1CCC(N2CCCC2)CC1 | Epidermal growth factor receptor (EGFR, Homo sapiens, UniProt P00533, L861Q) | binding | competition with immobilised ligand | 1 µM | 89 |
| C[C@@H](c1cccc(C#N)c1)n1cc(Cl)cc(C(N)=O)c1=N | Epidermal growth factor receptor (EGFR, Homo sapiens, UniProt P00533, del746-750) | cell-free assay | competition with immobilised ligand | 1 µM | 93 |
| O=C(c1ccc(Nc2ncc(Cl)c(-c3ccc(Cl)s3)n2)cc1)N1CCC(N2CCCC2)CC1 | EGFR T790M | binding | competition with immobilised ligand | 1 µM | 63 |
| c1cnn2ncc(-c3ccnc(N4CCC45COC5)n3)c2c1 | EGFR G719S | binding | – | 1 µM | 100 |
